Assay outcomes deposited in PubChem by Sanford-Burnham Center for Chemical Genomics.
Sampled rows, rich in hits. Any-hit rate of the full collection: about 2.9%.
SENP8 block-1 – blocks the human protease SENP8; 330,000 tested, 1.2% active; purified SENP8, Z-RLRGG-aminoluciferin cleavage, luminescence; inhibition, % at 10 µM; Q96LD8; in the data active means inhibition above about 50%
Apaf-1 inh – human Apaf-1 inhibition; reconstituted apoptosome caspase-3 activity, DEVD-Rh110 fluorescence; inhibition, % at 20 µM; 330,000 tested, 0.71% active; active means inhibition of at least 40% at 20 µM
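System – cell-free apoptosome with Apaf-1, procaspase-3 and caspase-9 · Buffer or medium – pH 7.5 Hepes buffer with CHAPS, BSA, DTT · Also added – cytochrome c with DEVD-Rh110 · Times – 30 min compound preincubation, 50 min activation, room temperature · Technique – Rh110 fluorescence intensity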
SENP7 block – inhibitors of human SENP7 protease; Q9BQF6; recombinant SENP7, Z-RLRGG-aminoluciferin luminescence, 40 min; inhibition, % at 5 µM; 330,000 tested, 1.5% active; AID 434973;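 active means inhibition above about 50% at the single test dose, limit read from the data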
Target sequence (Q9BQF6 706-1050 limits assumed): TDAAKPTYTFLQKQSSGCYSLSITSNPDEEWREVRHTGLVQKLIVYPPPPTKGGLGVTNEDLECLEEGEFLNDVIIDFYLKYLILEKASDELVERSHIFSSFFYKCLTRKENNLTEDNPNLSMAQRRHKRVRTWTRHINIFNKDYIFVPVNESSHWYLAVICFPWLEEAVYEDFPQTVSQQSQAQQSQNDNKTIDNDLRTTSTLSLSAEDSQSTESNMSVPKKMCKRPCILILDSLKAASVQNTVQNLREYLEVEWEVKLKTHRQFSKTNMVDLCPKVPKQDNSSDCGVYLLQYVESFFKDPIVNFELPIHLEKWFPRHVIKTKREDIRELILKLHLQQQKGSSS
SENP1 inh – inhibitors of human SENP1 SUMO protease catalytic domain; recombinant SENP1 catalytic domain, CyPet-SUMO1-YPet FRET cleavage; inhibition, % at 10 µM; 360,000 tested, 0.21% active; AID 624204;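 active means inhibition at least 30% at 10 µM, raw YFP signal under a set limit, fluorescence ratio 0.5 to 1.5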
Target sequence (Q9P0U3 419-644 limits assumed): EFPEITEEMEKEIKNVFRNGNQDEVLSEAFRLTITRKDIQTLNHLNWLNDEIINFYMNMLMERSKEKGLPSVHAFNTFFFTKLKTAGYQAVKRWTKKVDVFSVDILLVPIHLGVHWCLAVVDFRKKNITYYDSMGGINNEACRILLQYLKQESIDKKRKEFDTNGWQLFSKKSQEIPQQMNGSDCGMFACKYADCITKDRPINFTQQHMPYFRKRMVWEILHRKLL
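Material – human SENP1 catalytic domain · Input – SENP1 enzyme, 20 pM final · Compound dosing – single concentration of 10 µM compound, 0.5% DMSO final · Timing – enzyme reaction for 50 min at room temperature, dark · Measured by – FRET fluorescence in CFP and YFP emission channels · Control set – no-enzyme wells low, DMSO-plus-enzyme wells high control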
SENP8 block-2 – inhibitors of human SENP8 protease | inhibition, % at 20 µM | AID 602440 | 360,000 tested, 0.64% active | recombinant SENP8, Nedd8 substrate fluorescence; in the data active means inhibition mostly above about 40%, no sharp cut-off; inactive means mostly below about 27%
SENP6 inh – blocks the human protease SENP6; Q9GZR1; Recombinant SENP6 catalytic domain, aminoluciferin luminescence; inhibition, % at 10 µM; 330,000 tested, 1.8% active; AID 2599;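 active means inhibition above about 50% at the single tested dose, limit read from the data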
SENP8 conf – human SENP8 inhibition, confirmed | shares compounds with SENP7 block | Recombinant SENP8, Z-RLRGG-aminoluciferin luminescence, 60 min | inhibition, % at 12.5 µM | 6,200 tested, 40% active | AID 488912;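 active means mean inhibition across replicates above about 50%, limit read from the data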
SENP6 conf – human SENP6 inhibition, confirmed; shares compounds with SENP7 block; recombinant SENP6, Z-RLRGG-aminoluciferin luminescence; inhibition, % at 12.5 µM; 6,200 tested, 58% active; AID 488915
SENP7 confirm – human SENP7 inhibition, confirmed. shares compounds with SENP7 block. recombinant SENP7, Z-RLRGG-aminoluciferin luminescence, 40 min. inhibition, % at 12.5 µM. 6,200 tested, 69% active. AID 488917
Casp3 select – inhibits human caspase-3 in SENP selectivity test; inhibition, % at 12.5 µM; 6,200 tested, 60% active; shares compounds with SENP7 block; purified caspase-3, Z-DEVD-aminoluciferin luminescence, 60 min;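 active means mean inhibition above about 50%, limit read from the data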
SENP luc ctr – luminescence interference (SENP counter-screen); shares compounds with SENP7 block; Pre-incubated SENP8/Z-RLRGG-aminoluciferin, luciferase luminescence interference; inhibition, % at 12.5 µM; 6,200 tested, 39% active; AID 488919;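 active means mean inhibition above about 50% when retested at one dose, limit read from the data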
Numbers stand for hits; – = inactive; · = no result given; ! = not active in a repeat.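 How the source made its calls, unless noted: active means mean inhibition above about 50% in the one-dose retest (limit read from the data); inactive means the rest.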

SMILES	SENP8 block-1	Apaf-1 inh	SENP7 block	SENP1 inh	SENP8 block-2	SENP6 inh	SENP8 conf	SENP6 conf	SENP7 confirm	Casp3 select	SENP luc ctr
Cc1ccc(C(=O)c2cc3ccccc3o2)cc1C	69	–	76	–	–	82	–	72	53	–	–
Cc1ccccc1C(=O)Nc1ccc(Cl)cn1	–	–	51	–	–	56	–	–	73	74	–
CSc1nc2c(cc1C#N)CCC2	–	–	–	–	–	–	·	·	·	·	·
N/C(=N\OC(=O)c1ccc(Cl)cc1[N+](=O)[O-])c1ccccn1	53	–	51	–	–	59	–	–	77	77	–
Cc1ccc(C(=O)/C=C/Nc2ccc3c(c2)OCO3)cc1	–	–	60	–	–	–	–	–	–	–	–
COc1ccccc1NS(=O)(=O)c1ccc(O)cc1	–	–	–	–	–	–	·	·	·	·	·
CCCNC(=O)c1csc(Nc2cccc3ccccc23)n1	–	–	–	–	–	–	·	·	·	·	·
CCOc1ccc(NC(=O)Nc2ccc(NC(C)=O)cc2)cc1	–	–	–	–	–	–	·	·	·	·	·
COC(=O)Cn1c2ccc(OC)cc2c2nc3ccccc3nc21	–	–	–	–	–	–	·	·	·	·	·
Cc1nonc1C(=O)N/N=C/c1ccc([N+](=O)[O-])o1	–	–	–	–	–	–	·	·	·	·	·
Cc1ccc(C(=O)Nc2ncc3c(Cl)cccc3n2)cc1	81	–	91	–	–	88	83	93	99	93	52
O=C(c1ccccc1)c1ccc2c(c1)OCCCO2	–	–	62.0	–	–	–	–	–	74.7	53.8	55.0
Cc1ccc(NCN2C(=O)C3C4C=CC(C4)C3C2=O)cc1 (centres undefined)	–	–	–	–	–	–	·	·	·	·	·
Cc1ccc(C(=O)Nc2ccc(Cl)cn2)cc1	59	–	59	–	–	75	–	64	90	78	–
Cc1nn(-c2ccccc2)c(Cl)c1/C=N/NC(=O)c1[nH]ncc1Br	92	–	95	–	–	92	–	94	102	95	–
N#C/C(=C\c1ccc([N+](=O)[O-])o1)c1nc2ccccc2[nH]1	–	–	–	·	·	–	·	·	·	·	·
COc1ccc(C(=O)Oc2ccc3c(c2)OCO3)cc1OC	–	–	60.0	–	–	57.6	–	–	80.2	65.5	61.3
NC(=O)CC(NC(=O)c1ccc(Cl)cc1)C(=O)NCCc1ccc(S(N)(=O)=O)cc1 (centres undefined)	–	–	–	–	–	–	·	·	·	·	·
NS(=O)(=O)c1c(Sc2ccccc2C(=O)O)ccc2ccccc12	–	–	52	–	–	94	–	–	–	–	–
Cc1ccc(OC(C)C(=O)Nc2ccc(F)cc2)c([N+](=O)[O-])n1 (centres undefined)	–	–	–	–	–	–	·	·	·	·	·
O=C(Nc1ccc(N2CCCCC2)cc1)C(Cl)c1ccccc1 (centres undefined)	–	–	53.8	–	–	61.4	–	–	–	–	–
COc1ccc(NC(=O)c2ccco2)cc1NC(=O)c1ccccc1F	–	–	–	–	–	–	·	·	·	·	·
CCc1ccc2oc(-c3ccc(NC(C)=O)cc3)nc2c1	72.4	–	78.1	–	–	75.1	–	78.8	95.9	–	–
CCc1nnc(NC(=O)c2cccc(OC)c2)s1	–	–	–	–	–	–	·	·	·	·	·
O=C(COC(=O)c1ccc([N+](=O)[O-])s1)Nc1ncc(C(F)(F)F)cc1Cl	–	–	–	–	–	71	–	84	–	–	–
SMILES	SENP8 block-1	Apaf-1 inh	SENP7 block	SENP1 inh	SENP8 block-2	SENP6 inh	SENP8 conf	SENP6 conf	SENP7 confirm	Casp3 select	SENP luc ctr
Cc1cccc(Nc2n[nH]c(=S)s2)c1C	–	–	–	–	–	–	·	·	·	·	·
O=C(Nc1cccc2ccccc12)N1CC=CCC1	–	–	–	–	–	65	–	–	–	–	–
CCOC(=O)c1ccc(NC(=O)c2ccccc2C)cc1	57.8	–	65.5	–	–	70.2	69.3	59.4	87.4	54.2	54.7
c1csc(-c2cn3ccc4ccccc4c3n2)c1	80	–	86	–	–	89	–	90	99	82	84
c1ccc(-c2n[nH]c(-c3ccccn3)n2)nc1	–	–	58.8	–	–	66.2!	52.7	51.3	78.4	84.4	61.2
CCC(=O)c1ccc(O)cc1	–	–	–	–	–	–	·	·	·	·	·
Cc1nc(/C(N)=N/OC(=O)c2ccc(Cl)cc2)c(C(F)(F)F)o1	58.0	–	81.7	–	–	69.2	74.4	69.8	94.1	88.5	78.3
Cn1c(CCn2ccccc2=O)nc2cc(NC(=O)COc3ccccc3)ccc21	–	–	–	–	–	–	·	·	·	·	·
CCCCN(Cc1ccco1)S(=O)(=O)c1csc(C(N)=O)c1	–	–	–	–	–	–	·	·	·	·	·
COc1cccc(N=Cc2c(O)c3ccccc3oc2=O)c1	–	–	–	–	–	62	–	–	76	–	–
O=C(Nc1ccc(-c2nc3cccnc3s2)cc1)c1ccco1	86	–	89	–	–	93	75	91	99	79	–
NS(=O)(=O)c1ccc2c(c1)C(=NO)c1cc(S(N)(=O)=O)ccc1-2	–	–	–	–	–	–	·	·	·	·	·
COc1ccc(C(=O)Nc2ccccc2C(=O)O)cc1Cl	94.3	–	91.6	–	–	96.9	96.4	96.9	100.6	95.4	95.6
O=C(Nc1c(-c2ccccc2)[nH][nH]c1=O)c1ccc2ccccc2c1	·	·	·	–	–	·	·	·	·	·	·
Cc1ccc(C(=O)N/N=C/c2cccnc2)cc1Cl	·	·	·	–	–	·	·	·	·	·	·
CC(C)Oc1ccc(C(=O)NCC(=O)N2CCN(S(=O)(=O)/C=C/c3ccccc3)CC2)cc1	–	–	–	–	–	–	·	·	·	·	·
O=C(CCCc1ccccc1)c1ccccc1	59.1	–	60.0	–	–	79.8	–	–	86.1	–	–
O=C(Nc1cccnc1)c1cc2c(ccc3ccccc32)o1	61	–	82	–	–	67	–	56	56	62	–
CCCN(CC1CC1)C(=S)NC(=O)c1cc(Br)ccc1Cl	–	–	–	–	–	–	·	·	·	·	·
